Experimental data as given in ChEMBL document CHEMBL2407036, “Flow Synthesis and Biological Studies of an Analgesic Adamantane Derivative That Inhibits P2X7-Evoked Glutamate Release” (ACS Med Chem Lett, 2013).
The source made the active and inactive calls.

Experiments:
Rattus norvegicus [1] = test: Antinociceptive activity against carrageenan-induced hyperalgesia in rat assessed as paw pressure at 20 mg/kg, po measured after 15 mins (reference value: 32.8 +/- 2.9 g); format: functional
Outline: (§1)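 Rats received intraplantar carrageenan before oral dosing. Paw-pressure withdrawal threshold (g) was measured before treatment and at 15, 30, 60 and 90 min after it. Carrageenan-injected rats given vehicle served as reference, with saline-injected rats as a further control.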

P2X purinoceptor 7 = biological target: T1, P2X purinoceptor 7 (Rattus norvegicus, UniProt Q64663); test: Antagonist activity at P2X7 in Sprague-Dawley rat synaptosome assessed as inhibition of BzATP-induced [3H]D-aspartate efflux compound preincubated for 8 mins by liquid scintillation counting; parameters: species or system Brain
T1 sequence (Q64663 whole entry): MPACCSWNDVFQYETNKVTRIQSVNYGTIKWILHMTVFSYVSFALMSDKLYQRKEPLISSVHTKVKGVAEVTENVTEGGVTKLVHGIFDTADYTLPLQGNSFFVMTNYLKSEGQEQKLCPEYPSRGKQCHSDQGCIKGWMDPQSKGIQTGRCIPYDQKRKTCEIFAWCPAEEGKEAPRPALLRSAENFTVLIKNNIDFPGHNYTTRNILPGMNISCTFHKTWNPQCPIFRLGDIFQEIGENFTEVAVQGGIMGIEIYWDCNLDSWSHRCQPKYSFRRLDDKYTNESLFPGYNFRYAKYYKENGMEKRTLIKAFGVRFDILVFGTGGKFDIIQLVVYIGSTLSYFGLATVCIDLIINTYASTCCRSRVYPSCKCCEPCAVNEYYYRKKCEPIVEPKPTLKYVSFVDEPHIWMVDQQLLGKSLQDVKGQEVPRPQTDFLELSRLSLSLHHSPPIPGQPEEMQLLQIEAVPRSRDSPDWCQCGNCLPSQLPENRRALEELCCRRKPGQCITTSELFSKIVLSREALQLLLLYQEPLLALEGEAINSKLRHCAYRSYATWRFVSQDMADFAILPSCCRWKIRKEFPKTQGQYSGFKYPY
Outline: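 Purified rat cerebrocortical synaptosomes loaded with [3H]D-aspartate and superfused. 100 μM BzATP added for 120 s. Compound added 8 min before BzATP. Ca2+-free conditions used medium with 0.5 mM EGTA, added 18 min before BzATP. Log concentration–response for inhibition of evoked efflux. Mean ± SEM of 3−12 independent experiments in triplicate.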

[2] = biological target: T2, P2X purinoceptor 7 (Rattus norvegicus) (UniProt Q64663); conditions: Brain, 50 uM
T2 sequence (whole entry): T1 sequence (Q64663 whole entry)

Rattus norvegicus [3] = test: Antinociceptive activity against carrageenan-induced hyperalgesia in rat assessed as paw pressure at 3 mg/kg, po measured after 90 mins (reference value: 34.8 +/- 3.1 g); format: functional; outline: as §1
[4] = biological target: Prostaglandin G/H synthase 1 (Homo sapiens) (UniProt P23219); test: Inhibition of COX-1 (unknown origin)
Rattus norvegicus [5] = test: Antinociceptive activity against carrageenan-induced hyperalgesia in rat assessed as paw pressure at 3 mg/kg, po measured after 60 mins (reference value: 31.8 +/- 2.2 g); format: functional; outline: as §1
Rattus norvegicus [6] = test: Antinociceptive activity against carrageenan-induced hyperalgesia in rat assessed as paw pressure at 20 mg/kg, po measured after 60 mins (reference value: 31.8 +/- 2.2 g); format: functional; outline: as §1
Rattus norvegicus [7] = test: Antinociceptive activity against carrageenan-induced hyperalgesia in rat assessed as paw pressure at 3 mg/kg, po measured after 15 mins (reference value: 32.8 +/- 2.9 g); format: functional; outline: as §1
[8] = biological target: T3, Prostaglandin G/H synthase 2 (Homo sapiens) (UniProt P35354); test: Inhibition of COX-2 (unknown origin)
T3 sequence (whole entry): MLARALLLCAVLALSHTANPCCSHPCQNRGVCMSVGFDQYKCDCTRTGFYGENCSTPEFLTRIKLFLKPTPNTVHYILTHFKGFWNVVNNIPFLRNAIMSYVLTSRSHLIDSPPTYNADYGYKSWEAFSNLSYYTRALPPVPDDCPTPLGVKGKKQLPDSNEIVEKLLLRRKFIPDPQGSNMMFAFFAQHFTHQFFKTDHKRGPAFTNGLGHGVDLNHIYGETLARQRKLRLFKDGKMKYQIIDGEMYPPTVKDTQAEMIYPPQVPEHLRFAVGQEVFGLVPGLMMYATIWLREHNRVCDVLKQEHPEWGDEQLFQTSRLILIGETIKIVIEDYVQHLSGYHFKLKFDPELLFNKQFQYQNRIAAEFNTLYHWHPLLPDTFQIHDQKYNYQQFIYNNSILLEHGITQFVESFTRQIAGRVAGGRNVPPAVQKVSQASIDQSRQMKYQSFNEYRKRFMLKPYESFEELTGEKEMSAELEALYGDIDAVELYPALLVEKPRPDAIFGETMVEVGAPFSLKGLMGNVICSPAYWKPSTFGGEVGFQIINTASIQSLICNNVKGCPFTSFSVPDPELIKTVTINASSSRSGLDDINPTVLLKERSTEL

Rattus norvegicus [9] = test: Antinociceptive activity against carrageenan-induced paw edema in rat assessed as paw edema volume at 20 mg/kg, po measured after 30 mins (reference value: 2.71+/- 0.08 ml); format: functional
[10] = biological target: T2, P2X purinoceptor 7 (Rattus norvegicus); conditions: Brain, 50 uM; remark: listed apart in the source
Mus musculus [11] = test: Analgesic activity in Swiss albino mouse assessed as inhibition of acetic acid-induced abdominal contraction at 10 mg/kg, po measured after 30 mins in presence of naxolone; format: functional, organism-based; parameters: dose 10 mg/kg; conditions: Abdominal cavity
Rattus norvegicus [12] = test: Antinociceptive activity against carrageenan-induced hyperalgesia in rat assessed as paw pressure at 10 mg/kg, po measured after 90 mins (reference value: 34.8 +/- 3.1 g); format: functional; outline: as §1
Rattus norvegicus [13] = test: Antinociceptive activity against carrageenan-induced paw edema in rat assessed as paw edema volume at 3 mg/kg, po measured after 30 mins (reference value: 2.71+/- 0.08 ml); format: functional
Rattus norvegicus [14] = test: Antinociceptive activity against carrageenan-induced paw edema in rat assessed as paw edema volume at 10 mg/kg, po measured after 30 mins (reference value: 2.71+/- 0.08 ml); format: functional
Rattus norvegicus [15] = test: Antinociceptive activity against carrageenan-induced hyperalgesia in rat assessed as paw pressure at 20 mg/kg, po measured after 30 mins (reference value: 30.6 +/- 3.2 g); format: functional; outline: as §1
Rattus norvegicus [16] = test: Antinociceptive activity against carrageenan-induced hyperalgesia in rat assessed as paw pressure at 3 mg/kg, po measured after 30 mins (reference value: 30.6 +/- 3.2 g); format: functional; outline: as §1
Rattus norvegicus [17] = test: Antinociceptive activity against carrageenan-induced hyperalgesia in rat assessed as paw pressure at 10 mg/kg, po measured after 30 mins (reference value: 30.6 +/- 3.2 g); format: functional; outline: as §1
Mus musculus [18] = test: Analgesic activity in Swiss albino mouse assessed as inhibition of acetic acid-induced abdominal contraction at 3 mg/kg, po measured after 30 mins; format: functional, organism-based; parameters: dose 3 mg/kg; conditions: Abdominal cavity
Outline: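 Writhing was induced in Swiss albino mice with 0.6% acetic acid. Drugs were given p.o. 30 min before the test. Writhes were counted at 30 and 60 min and compared with vehicle-treated controls.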

[19] = biological target: T2, P2X purinoceptor 7 (Rattus norvegicus); conditions: Brain, 50 uM; remark: listed apart in the source
Rattus norvegicus [20] = organism: Rattus norvegicus; test: Inhibition of K+ depolarization-induced [3H]D-aspartate efflux in Sprague-Dawley rat synaptosome preincubated at 50 uM for 8 mins by liquid scintillation counting; format: functional, tissue-based; conditions: Brain
Outline: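 Purified rat cerebrocortical synaptosomes were loaded with [3H]D-aspartate and superfused. Compound was added 8 min before K+ depolarization, which was applied as KCl for 120 s during superfusion. Evoked tritium efflux was measured. Data are mean ± SEM of 3–12 independent experiments in triplicate.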

Rattus norvegicus [21] = test: Antinociceptive activity against carrageenan-induced hyperalgesia in rat assessed as paw pressure at 10 mg/kg, po measured after 60 mins (reference value: 31.8 +/- 2.2 g); format: functional; outline: as §1
Mus musculus [22] = test: Analgesic activity in Swiss albino mouse assessed as inhibition of acetic acid-induced abdominal contraction at 10 mg/kg, po measured after 30 mins in presence of SR-141716A; format: functional, organism-based; parameters: dose 10 mg/kg; conditions: Abdominal cavity
Rattus norvegicus [23] = test: Antinociceptive activity against carrageenan-induced hyperalgesia in rat assessed as paw pressure at 10 mg/kg, po measured after 15 mins (reference value: 32.8 +/- 2.9 g); format: functional; outline: as §1
Rattus norvegicus [24] = test: Antinociceptive activity against carrageenan-induced hyperalgesia in rat assessed as paw pressure at 20 mg/kg, po measured after 90 mins (reference value: 34.8 +/- 3.1 g); format: functional; outline: as §1

Chain of Prostaglandin G/H synthase 1 (Homo sapiens) (P23219 whole entry): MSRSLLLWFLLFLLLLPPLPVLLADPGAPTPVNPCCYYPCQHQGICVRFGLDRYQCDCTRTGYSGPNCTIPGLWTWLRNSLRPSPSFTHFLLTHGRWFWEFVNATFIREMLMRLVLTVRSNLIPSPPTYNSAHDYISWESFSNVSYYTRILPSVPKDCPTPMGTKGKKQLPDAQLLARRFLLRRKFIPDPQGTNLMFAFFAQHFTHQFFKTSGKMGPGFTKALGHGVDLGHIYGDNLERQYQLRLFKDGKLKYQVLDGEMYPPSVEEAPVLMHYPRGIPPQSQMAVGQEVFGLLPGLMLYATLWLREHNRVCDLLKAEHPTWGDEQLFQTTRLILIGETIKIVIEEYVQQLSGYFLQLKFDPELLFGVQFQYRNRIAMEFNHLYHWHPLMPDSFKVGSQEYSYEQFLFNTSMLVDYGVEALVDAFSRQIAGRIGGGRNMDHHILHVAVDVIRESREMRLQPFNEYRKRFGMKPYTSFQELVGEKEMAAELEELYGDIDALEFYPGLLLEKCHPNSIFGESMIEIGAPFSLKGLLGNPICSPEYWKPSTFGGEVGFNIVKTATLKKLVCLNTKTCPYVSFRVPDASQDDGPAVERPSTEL

In the case of `O=C(NC1(C(=O)NC2CC2)C2CC3CC(C2)CC1C3)c1ccccc1` (stereo not given), the Activity (Rattus norvegicus [1]) is reported as 48.4 g, the IC50 (P2X purinoceptor 7) is reported as 7.7 µM and the inhibition [2] is reported as “inactive”. For the same molecule, the Activity (Rattus norvegicus [3]) was 36.9 g, the inhibition [4] was “inactive” and the Activity (Rattus norvegicus [5]) was 35.6 g. The Activity (Rattus norvegicus [6]) was 48.3 g, the Activity (Rattus norvegicus [7]) was 39.1 g and the inhibition [8] was “inactive”. The Activity (Rattus norvegicus [9]) was 2.1 mL, the inhibition [10] was “Active” and the inhibition (Mus musculus [11]) was “Active”. The Activity (Rattus norvegicus [12]) was 38.2 g, the Activity (Rattus norvegicus [13]) was 2.53 mL and the Activity (Rattus norvegicus [14]) was 2.06 mL. It also gave an Activity (Rattus norvegicus [15]) of 53.9 g, an Activity (Rattus norvegicus [16]) of 40.8 g and an Activity (Rattus norvegicus [17]) of 52.7 g. The inhibition (Mus musculus [18]) was “Active”, the inhibition [19] was “inactive” and the inhibition (Rattus norvegicus [20]) was “inactive”. The Activity (Rattus norvegicus [21]) was 43.4 g, the inhibition (Mus musculus [22]) was “Active” and the Activity (Rattus norvegicus [23]) was 44.2 g. The Activity (Rattus norvegicus [24]) was 33.6 g.
